For data set [1], the system named is CCRF-CEM. Nature of the data set: Cytostatic activity against human CCRF-CEM cells after 72 hrs by MTT assay. The class given is functional, cell-based. An outline of the steps:
(§1)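 Cells were seeded at 25,000–30,000 per well and pre-incubated for 24 h at 37°C in 5% CO2. Four-fold compound dilutions were added in duplicate and incubated for 72 h. MTT was added for 1–4 h, and formazan was dissolved in 10% aq SDS (pH 5.5) overnight at 37°C. OD was read at 540 nm. IC50 came from dose-response curves, mean ± SD of eight independent experiments.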

In data set [2] the test system is CCRF-CEM. The experiment in a line: Induction of apoptosis in human CCRF-CEM cells assessed as inhibition of RNA synthesis at IC50 after 24 hrs by propidium iodide/BrU staining by flow cytometry. The class given is functional. The arrangement: scale not given: the % may be the effect or the level left.
Data set [3] relates to BJ. Nature of the data set: Cytostatic activity against human BJ cells after 72 hrs by MTT assay. Format: ADME, cell-based. An outline of the steps: as §1
On the technique in general: Formazan colour is commonly taken as a measure of viable cells.

In data set [4] the test system is MRC5. Nature of the data set: Cytostatic activity against human MRC5 cells after 72 hrs by MTT assay. Format: ADME, cell-based. The following applies: MRC5, 72 h. An outline of the steps:
as §1

The test system of data set [5] is Nucleic Acid. Nature of the data set: Binding affinity to DNA (unknown origin) assessed as DNA intercalation by UV-visible spectrophotometry in presence of Ni2+. Format: nucleic-acid assay.
The next data set deals with Pichia kudriavzevii. The experiment in a line: Antifungal activity against Candida crusei up to 200 uM after 24 to 48 hrs by broth microdilution method. Format: functional, organism-based. A general note: In broth dilution the organism is exposed to a series of concentrations in liquid medium.
The next data set relates to Candida albicans. Nature of the data set: Antifungal activity against Candida albicans up to 200 uM after 24 to 48 hrs by broth microdilution method. Format: functional, organism-based.
Data set [6] relates to BJ. Nature of the data set: Selectivity index, ratio of IC50 for human BJ cells to IC50 for human CEM-DNR cells. Format: functional.
Data set [7] relates to CCRF-CEM. Nature of the data set: Induction of apoptosis in human CCRF-CEM cells assessed as inhibition of RNA synthesis after 24 hrs by propidium iodide/BrU staining by flow cytometry. Format: functional, cell-based. (Flow cytometry measures light scatter and fluorescence of single cells or particles in a stream.)
Data set [8] can be described thus: Metal chelating activity of the compound assessed as formation of Ni2+ complex by UV-vis spectrometry. The class given is physicochemical.
Another data set relates to CEM-DNR. The experiment in a line: Selectivity index, ratio of IC50 for human MRC5 cells to IC50 for human CEM-DNR cells. Format: functional.
Data set [9] concerns CCRF-CEM. Nature of the data set: Cell cycle arrest in human CCRF-CEM cells assessed as accumulation at S phase at 5 times IC50 after 24 hrs by propidium iodide staining-based flow cytometry. Format: functional. The method in brief: (§2)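 Cells were then fixed in 70% ethanol, washed in hypotonic citrate buffer, treated with RNase (50 µg/mL) and stained with propidium iodide. Flow cytometry used a 488 nm laser. Apoptosis was scored as the percentage of particles with propidium content below G0/G1.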

Data set [10] deals with Nucleic Acid. Nature of the data set: Binding affinity to DNA (unknown origin) assessed as DNA intercalation by UV-visible spectrophotometry. The class given is nucleic-acid assay.
The test system of a further data set is Candida tropicalis. The experiment in a line: Antifungal activity against Candida tropicalis up to 200 uM after 24 to 48 hrs by broth microdilution method. The class given is functional, organism-based.
Data set [11] concerns BJ. Nature of the data set: Selectivity index, ratio of IC50 for human BJ cells to IC50 for human K562 cells. Format: functional.
For data set [12], the system named is CCRF-CEM. Nature of the data set: Cell cycle arrest in human CCRF-CEM cells assessed as accumulation at G0/G1 phase at IC50 after 24 hrs by propidium iodide staining-based flow cytometry. The class given is functional. The method in brief: as §2
In another data set the test system is A549. The experiment in a line: Cytostatic activity against human A549 cells after 72 hrs by MTT assay. Format: functional, cell-based. To be noted: A549, 72 h. An outline of the steps:
as §1

Data set [13] is described as follows: Cytostatic activity against human K562-TAX cells after 72 hrs by MTT assay. The class given is functional, cell-based. An outline of the steps: as §1
The test system of data set [14] is MRC5. The experiment in a line: Selectivity index, ratio of IC50 for human MRC5 cells to IC50 for human K562-TAX cells. Format: functional.
The subject of data set [15] is CCRF-CEM. Nature of the data set: Induction of apoptosis in human CCRF-CEM cells assessed as inhibition of DNA synthesis at IC50 after 24 hrs by propidium iodide/BrdU staining by flow cytometry. The arrangement: scale not given: the % may be the effect or the level left. The class given is functional.
Data set [16] is described as follows: Metal chelating activity of the compound assessed as formation of Ca2+ complex by UV-vis spectrometry. The class given is physicochemical.
Data set [17] has as its system Nucleic Acid. The experiment in a line: Binding affinity to DNA (unknown origin) assessed as DNA intercalation by UV-visible spectrophotometry in presence of Zn2+. The class given is nucleic-acid assay.

The source made the active and inactive calls. The rule behind the calls is not given here. A value given as a limit tells only on which side of the number the result lay.

As a reminder, the IC50 is the concentration needed to halve the response being measured. For the compound `O=C(N/N=C/c1cc(F)ccc1O)c1ccc2c3c(ccc2c1)N1Cc2c(ccc4cc(C(=O)N/N=C/c5cc(F)ccc5O)ccc24)N(C3)C1`, the IC50 was 1.58 µM in the data set on CCRF-CEM [1]; 54.1 µM in the data set with BJ [3]; 29 µM in the data set with MRC5 [4]; 1.24 µM with A549; 2.36 µM in data set [13]. Also, the Activity with CCRF-CEM [2] is given as 63.13%; in [8], “Active”; in the data set on CCRF-CEM [9], 42.41%; in the data set on CCRF-CEM [12], 31.5%; with CCRF-CEM [15], 13.69%; in data set [16], “Not Active”. The result in the data set on Nucleic Acid [5] and in the data set with Nucleic Acid [17] was Active. For the same compound, the result in the data set with Pichia kudriavzevii, in the data set on Candida albicans, in the data set on Nucleic Acid [10] and in the data set with Candida tropicalis was inactive. Moreover, the “Ratio IC50” value is 9.8 in the data set on BJ [6], 9.8 with CEM-DNR, 18.1 in the data set with BJ [11] and 17.6 in the data set with MRC5 [14]. For the same compound, in the data set with CCRF-CEM [7], the inhibition result was “Dose-dependent effect”.

As to `O=C(N/N=C/c1nccc2ccccc12)c1ccc2c3c(ccc2c1)N1Cc2c(ccc4cc(C(=O)N/N=C/c5nccc6ccccc56)ccc24)N(C3)C1`, the concentration for half-maximal inhibition (IC50) is 0.58 µM with CCRF-CEM [1]; > 100 µM in the data set on BJ [3]; > 100 µM with MRC5 [4]; 18.6 µM in the data set with A549; 10.1 µM in data set [13]. The Activity in the data set with CCRF-CEM [2] was 44%; in [8] it was “Active”; in the data set with CCRF-CEM [9], 39.87%; in the data set on CCRF-CEM [12], 46.09%; in the data set on CCRF-CEM [15], 52.93%; in data set [16], “Not Active”. For the same compound, the result with Nucleic Acid [5] and with Nucleic Acid [17] was Active. For the same compound, the result with Pichia kudriavzevii, in the data set on Candida albicans, in the data set on Nucleic Acid [10] and in the data set with Candida tropicalis was inactive. The “Ratio IC50” value in the data set with BJ [6] is listed as 15.9; in the data set on CEM-DNR, 15.9; in the data set on BJ [11] it was 121.9; in the data set on MRC5 [14], 9.9. Besides, the inhibition result with CCRF-CEM [7] is “Dose-dependent effect”.

Values taken from ChEMBL document CHEMBL3400013, “Synthesis and biological activity evaluation of hydrazone derivatives based on a Tröger's base skeleton” (Bioorg Med Chem, 2015).
